Measurements: ChEMBL document CHEMBL1156827, “Benzimidazole derivatives as new serotonin 5-HT6 receptor antagonists. Molecular mechanisms of receptor inactivation” (J Med Chem, 2010)
Calls of active or inactive are those of the source. The rule behind the calls is not given here.

Legend:
[1] = molecular target: 5-hydroxytryptamine receptor 7 (Homo sapiens, UniProt P34969); test: Displacement of [3H]LSD from human 5HT7 receptor expressed in HEK293 cells by liquid scintillation counting; assay type: cell-based
5-hydroxytryptamine receptor 7, sequence (P34969 whole entry): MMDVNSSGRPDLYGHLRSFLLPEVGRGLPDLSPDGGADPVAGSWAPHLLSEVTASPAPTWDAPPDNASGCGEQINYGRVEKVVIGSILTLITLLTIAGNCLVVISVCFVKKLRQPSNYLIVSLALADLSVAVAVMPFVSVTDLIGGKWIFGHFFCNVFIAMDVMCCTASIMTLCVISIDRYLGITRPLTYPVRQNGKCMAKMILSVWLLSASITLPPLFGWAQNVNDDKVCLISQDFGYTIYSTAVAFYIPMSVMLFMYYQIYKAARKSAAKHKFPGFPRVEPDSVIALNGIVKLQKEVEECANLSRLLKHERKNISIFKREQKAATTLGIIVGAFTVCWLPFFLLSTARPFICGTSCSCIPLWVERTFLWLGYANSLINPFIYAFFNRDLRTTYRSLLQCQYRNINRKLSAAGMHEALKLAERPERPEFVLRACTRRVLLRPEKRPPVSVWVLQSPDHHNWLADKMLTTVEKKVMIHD
How it was run: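 Purchased HEK-293 membranes expressing h5-HT7R were incubated with 3 nM [³H]LSD for 120 min at 27 °C. Buffer: 50 mM Tris-HCl, 10 mM MgSO4, 0.5 mM EDTA, pH 7.4. Nonspecific binding was defined with 25 μM clozapine. Samples were filtered onto 0.3% PEI-soaked filters, washed with ice-cold Tris, and counted by scintillation. Ki was derived from IC50 by Cheng-Prusoff.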

[2] = molecular target: T1, 5-hydroxytryptamine receptor 6 (Homo sapiens, UniProt P50406); test: Displacement of [3H]LSD from human 5HT6 receptor expressed in HEK293 cells by liquid scintillation counting; assay type: cell-based
T1 sequence (P50406 whole entry): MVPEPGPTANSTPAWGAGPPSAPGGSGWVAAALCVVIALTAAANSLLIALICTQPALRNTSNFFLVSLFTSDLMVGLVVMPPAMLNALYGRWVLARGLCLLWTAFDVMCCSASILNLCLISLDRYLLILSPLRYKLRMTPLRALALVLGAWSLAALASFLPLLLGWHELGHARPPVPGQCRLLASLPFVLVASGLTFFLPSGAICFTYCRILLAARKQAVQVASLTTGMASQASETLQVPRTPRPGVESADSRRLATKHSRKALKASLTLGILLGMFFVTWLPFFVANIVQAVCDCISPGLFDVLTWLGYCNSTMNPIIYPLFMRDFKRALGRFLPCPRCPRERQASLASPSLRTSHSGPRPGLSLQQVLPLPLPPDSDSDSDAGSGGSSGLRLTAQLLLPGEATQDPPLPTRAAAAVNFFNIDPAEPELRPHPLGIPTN
How it was run: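 Buffer: 50 mM Tris-HCl, 10 mM MgCl2, 0.5 mM EDTA, pH 7.4. Nonspecific binding was defined with 500 μM serotonin. Samples were filtered onto 0.5% PEI-soaked filters, washed with ice-cold Tris, and counted by scintillation. Screening was at 10^-6 M; six-point curves were run if displacement exceeded 50%. Ki by Cheng-Prusoff, 2-4 experiments.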

[3] = molecular target: 5-hydroxytryptamine receptor 6 (Mus musculus, UniProt Q9R1C8, F287A); test: Antagonist activity at mouse 5HT6 receptor F6.52A mutant expressed in COS7 cells assessed as inhibition of serotonin-induced cAMP accumulation by HTRF assay; assay type: functional, cell-based, COS-7
5-hydroxytryptamine receptor 6 (Mus musculus, UniProt Q9R1C8, F287A), sequence (Q9R1C8 whole entry F287A): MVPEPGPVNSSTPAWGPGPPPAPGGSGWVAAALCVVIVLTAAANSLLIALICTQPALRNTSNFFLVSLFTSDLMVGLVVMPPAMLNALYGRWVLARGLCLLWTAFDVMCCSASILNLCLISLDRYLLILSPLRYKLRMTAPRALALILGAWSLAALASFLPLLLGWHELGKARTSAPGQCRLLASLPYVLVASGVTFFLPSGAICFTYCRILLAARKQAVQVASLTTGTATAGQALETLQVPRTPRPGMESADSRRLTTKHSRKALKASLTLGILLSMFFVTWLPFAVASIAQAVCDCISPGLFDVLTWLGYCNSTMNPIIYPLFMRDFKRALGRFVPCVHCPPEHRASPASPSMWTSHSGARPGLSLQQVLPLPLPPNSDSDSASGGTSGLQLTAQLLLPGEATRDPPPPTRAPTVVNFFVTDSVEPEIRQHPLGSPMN
How it was run: (§1)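 COS-7 cells were transfected with wild-type or mutant receptor cDNA and seeded at 100000 cells/well. At 24 h post-transfection, cells were stimulated for 10 min at 37 °C with eight concentrations of test ligand plus 100 μM 5-HT. cAMP was read by HTRF. […] Three independent experiments in triplicate, mean ± SEM.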

[4] = molecular target: 5-hydroxytryptamine receptor 6 (Mus musculus, UniProt Q9R1C8); test: Antagonist activity at mouse wild type 5HT6 receptor expressed in COS7 cells assessed as inhibition of serotonin-induced cAMP accumulation by HTRF assay; assay type: functional, cell-based, COS-7
5-hydroxytryptamine receptor 6 (Mus musculus, UniProt Q9R1C8), sequence (Q9R1C8 whole entry): as the sequence (Q9R1C8 whole entry F287A) above, with A287F counted along it
How it was run: (§2)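 COS-7 cells were transfected with wild-type or mutant receptor cDNA and seeded at 100000 cells/well. At 24 h post-transfection, cells were stimulated for 10 min at 37 °C with eight concentrations of test ligand plus 100 μM 5-HT. cAMP was read by HTRF. Three independent experiments in triplicate, mean ± SEM.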

[5] = molecular target: 5-hydroxytryptamine receptor 6 (Mus musculus, UniProt Q9R1C8, C110A); test: Antagonist activity at mouse 5HT6 receptor C3.36A mutant expressed in COS7 cells assessed as inhibition of serotonin-induced cAMP accumulation by HTRF assay; assay type: functional, cell-based, COS-7; how it was run: as §2
5-hydroxytryptamine receptor 6 (Mus musculus, UniProt Q9R1C8, C110A), sequence (Q9R1C8 whole entry C110A): as the sequence (Q9R1C8 whole entry F287A) above, with C110A, A287F counted along it

[6] = Antagonist activity at mouse 5HT6 receptor N6.55A mutant expressed in COS7 cells assessed as inhibition of serotonin-induced cAMP accumulation by HTRF assay; assay type: functional, cell-based; conditions: cos-7; how it was run: as §1
[7] = molecular target: 5-hydroxytryptamine receptor 6 (Mus musculus, UniProt Q9R1C8, W283A); test: Antagonist activity at mouse 5HT6 receptor W6.48A mutant expressed in COS7 cells assessed as inhibition of serotonin-induced cAMP accumulation by HTRF assay; assay type: functional, cell-based, COS-7; how it was run: as §1
5-hydroxytryptamine receptor 6 (Mus musculus, UniProt Q9R1C8, W283A), sequence (Q9R1C8 whole entry W283A): as the sequence (Q9R1C8 whole entry F287A) above, with W283A, A287F counted along it

[8] = molecular target: T1, 5-hydroxytryptamine receptor 6; test: Antagonist activity at human 5HT6 receptor expressed in COS7 cells assessed as inhibition of serotonin-induced cAMP accumulation by HTRF assay; assay type: functional, cell-based, COS-7; how it was run: as §2
[9] = molecular target: T1, 5-hydroxytryptamine receptor 6; test: Agonist activity at human 5HT6 receptor expressed in COS7 cells assessed as stimulation of cAMP accumulation by HTRF assay; assay type: functional, cell-based; conditions: COS-7
How it was run: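 COS-7 cells transfected with human 5-HT6R cDNA, seeded 100000 cells/well, stimulated 24 h post-transfection for 10 min at 37 °C with each tested compound without 5-HT (agonist mode). cAMP quantified by HTRF; activity expressed as percentage of maximal effect obtained with serotonin alone. Three independent experiments in triplicate.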

c1ccc2c(Cc3nc4ccc(N5CCNCC5)cc4[nH]3)cccc2c1
Ki [1]: > 500 nM
Ki [2]: > 1000 nM

COc1ccc(NS(=O)(=O)c2ccc(I)cc2)cc1N1CCN(C)CC1
Ki [3]: 114 nM
Ki [4]: 0.75 nM
Ki [5]: 54 nM
Ki [6]: 27 nM
Ki [7]: 0.32 nM

O=C(c1ccccc1)c1nc2c(N3CCNCC3)cccc2[nH]1
Ki [1]: > 500 nM
Ki [2]: > 1000 nM

c1ccc(Cc2nc3cc(N4CCNCC4)ccc3[nH]2)cc1
Ki [1]: > 500 nM
Ki [2]: > 1000 nM

c1ccc2cc(Cc3nc4ccc(N5CCNCC5)cc4[nH]3)ccc2c1
Ki [1]: > 500 nM
Ki [2]: > 1000 nM

CN1CCN(c2ccc3[nH]c(C(=O)c4ccc5ccccc5c4)nc3c2)CC1
Ki [1]: > 500 nM
Ki [2]: > 1000 nM

CN1CCN(c2ccc3[nH]c(C(=O)c4cccc5ccccc45)nc3c2)CC1
Ki [1]: > 500 nM
Ki [2]: > 1000 nM

CN1CCN(c2ccc3[nH]c(Cc4ccccc4)nc3c2)CC1
Ki [1]: > 500 nM
Ki [2]: > 1000 nM

CN1CCN(c2cccc3[nH]c(Cc4ccccc4)nc23)CC1
Ki [8]: 16 nM
Activity [9]: inactive
Ki [1]: > 500 nM
Ki [2]: 66.8 nM

c1ccc2c(Cc3nc4c(N5CCNCC5)cccc4[nH]3)cccc2c1
Ki [8]: 16 nM
Activity [9]: inactive
Ki [1]: > 500 nM
Ki [2]: 16 nM

CN1CCN(c2ccc3[nH]c(Cc4ccc5ccccc5c4)nc3c2)CC1
Ki [1]: > 500 nM
Ki [2]: > 1000 nM

CN1CCN(c2cccc3[nH]c(C(=O)c4ccccc4)nc23)CC1
Ki [1]: > 500 nM
Ki [2]: > 1000 nM

CN1CCN(c2cccc3[nH]c(Cc4cccc5ccccc45)nc23)CC1
Ki [8]: 27 nM
Activity [9]: inactive
Ki [1]: > 500 nM
Ki [2]: 36.2 nM

O=C(c1ccc2ccccc2c1)c1nc2cc(N3CCNCC3)ccc2[nH]1
Ki [1]: > 500 nM
Ki [2]: > 1000 nM

c1ccc(Cc2nc3c(N4CCNCC4)cccc3[nH]2)cc1
Ki [8]: 31 nM
Activity [9]: inactive
Ki [1]: > 500 nM
Ki [2]: 58 nM

O=C(c1nc2c(N3CCNCC3)cccc2[nH]1)c1cccc2ccccc12
Ki [8]: 15 nM
Activity [9]: inactive
Ki [1]: > 500 nM
Ki [2]: 13 nM

CN1CCN(c2cccc3[nH]c(C(=O)c4cccc5ccccc45)nc23)CC1
Ki [1]: > 500 nM

CN1CCN(c2cccc3[nH]c(C(=O)c4ccc5ccccc5c4)nc23)CC1
Ki [1]: > 500 nM
Ki [2]: > 1000 nM

CN1CCN(c2ccc3[nH]c(C(=O)c4ccccc4)nc3c2)CC1
Ki [1]: > 500 nM
Ki [2]: > 1000 nM

CN1CCN(c2ccc3[nH]c(Cc4cccc5ccccc45)nc3c2)CC1
Ki [1]: > 500 nM
Ki [2]: > 1000 nM

CN1CCN(c2cccc3[nH]cnc23)CC1
Ki [2]: > 1000 nM
